The source made the active and inactive calls. No cut-off for these calls is given here.
How the values were obtained:
[1] = molecular target: Fibroblast growth factor receptor (Homo sapiens) (UniProt P22607+P11362+P22455+P21802); experiment: Induction of FGFR degradation in human KATO III stomach cancer cell line assessed as reduction in FRS2 phosphorylation at 50 nM measured for 6 hrs; assay type: cell-based
Procedure, shortened: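 KATO III cells incubated 6 h with 50 nM compound, then stimulated with FGF1 for 10 min; pFGFR, pPLCγ1 (Tyr783) and pFRS2α immunoblotted.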

[2] = molecular target: T1, Protein cereblon/Fibroblast growth factor receptor 2 (Homo sapiens, UniProt P21802+Q96SW2); experiment: PROTAC activity at CRBN/FGFR2 in human KATO III stomach cancer cell line assessed as FGFR2 degradation measured for 6 hrs by immunoblot analysis; assay type: cell-based
T1 sequence (P21802 22-821 limits assumed): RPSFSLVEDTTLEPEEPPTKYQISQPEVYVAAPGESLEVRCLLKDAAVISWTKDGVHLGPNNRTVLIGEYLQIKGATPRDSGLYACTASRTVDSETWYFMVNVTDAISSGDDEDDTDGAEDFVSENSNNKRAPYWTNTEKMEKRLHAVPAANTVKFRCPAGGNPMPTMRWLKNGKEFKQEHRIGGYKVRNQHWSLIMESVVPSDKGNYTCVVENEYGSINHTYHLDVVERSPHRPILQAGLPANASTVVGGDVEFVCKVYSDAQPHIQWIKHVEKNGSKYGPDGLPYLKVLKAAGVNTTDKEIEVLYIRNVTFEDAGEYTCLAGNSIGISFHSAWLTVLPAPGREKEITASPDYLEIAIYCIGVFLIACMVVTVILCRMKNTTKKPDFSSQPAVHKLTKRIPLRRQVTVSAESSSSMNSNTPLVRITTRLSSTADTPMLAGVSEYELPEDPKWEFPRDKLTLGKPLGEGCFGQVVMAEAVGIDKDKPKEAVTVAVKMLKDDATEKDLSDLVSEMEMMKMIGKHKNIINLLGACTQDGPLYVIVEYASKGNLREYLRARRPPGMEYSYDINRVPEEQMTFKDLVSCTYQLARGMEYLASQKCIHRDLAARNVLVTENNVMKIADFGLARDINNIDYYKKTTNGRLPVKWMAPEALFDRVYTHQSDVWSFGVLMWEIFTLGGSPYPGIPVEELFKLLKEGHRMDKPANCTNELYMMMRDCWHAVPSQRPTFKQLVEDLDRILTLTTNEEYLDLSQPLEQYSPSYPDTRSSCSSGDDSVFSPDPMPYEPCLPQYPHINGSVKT
T1 sequence (Q96SW2 whole entry partner): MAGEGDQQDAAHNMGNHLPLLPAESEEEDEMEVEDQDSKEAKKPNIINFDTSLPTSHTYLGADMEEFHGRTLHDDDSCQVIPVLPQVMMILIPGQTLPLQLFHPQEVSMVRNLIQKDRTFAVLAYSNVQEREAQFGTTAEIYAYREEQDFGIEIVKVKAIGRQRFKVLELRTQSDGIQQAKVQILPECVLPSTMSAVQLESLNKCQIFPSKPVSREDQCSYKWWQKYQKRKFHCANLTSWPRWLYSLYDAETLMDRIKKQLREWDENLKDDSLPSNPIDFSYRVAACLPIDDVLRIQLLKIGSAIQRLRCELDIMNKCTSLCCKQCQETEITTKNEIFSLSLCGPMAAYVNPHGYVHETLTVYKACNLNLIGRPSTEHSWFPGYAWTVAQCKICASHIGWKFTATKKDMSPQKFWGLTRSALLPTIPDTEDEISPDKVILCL
Procedure, shortened: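 KATO III cells treated for 6 h at the stated concentrations, added from 10 mM DMSO stocks (final DMSO below 0.5%). Cells were washed with PBS and lysed in 2× loading buffer, then run on SDS-PAGE and blotted to PVDF. Anti-FGFR2 was applied overnight at 4 °C, with ECL detection. FGFR2 was expressed as FGFR2/β-actin, normalized to DMSO-treated cells, from three independent biological experiments.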

[3] = Toxicity in ICR mouse assessed as morphological changes in spleen at 20 mg/kg, po measured for 30 days by hematoxyin-eosin staining based analysis; assay type: organism-based; conditions: in vivo, 720 h, time 30 day
Procedure, shortened: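 ICR mice (n = 6) were dosed orally at 20 mg/kg/day for 30 days, alongside vehicle-treated controls. Mortality and clinical signs were checked daily. At the end, body and organ weights were recorded. Heart, liver, spleen, lung and kidney were examined by hematoxylin and eosin staining.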

[4] = molecular target: T1, Protein cereblon/Fibroblast growth factor receptor 2; experiment: PROTAC activity at CRBN/FGFR2 in human KATO III stomach cancer cell line assessed as FGFR2 degradation by measuring FGFR2 expression level upto 300 nM measured for 6 hrs by Western blotting analysis; assay type: cell-based
Procedure, shortened: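 KATO III cells treated 6 h across 0.5–10,000 nM (DMSO stock, final DMSO below 0.5%); FGFR2 immunoblotted, quantified as FGFR2/β-actin ratio normalized to DMSO-treated cells, three independent biological experiments; DC50 and Dmax derived from the curve.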

[5] = molecular target: Fibroblast growth factor receptor 2 (Homo sapiens) (UniProt P21802); experiment: Induction of FGFR2 receptor relocalization in human KATO III stomach cancer cell line at 100 nM measured for 3 hrs by immunofluorescence assay; assay type: cell-based; conditions: filed as activator
Sequence of Fibroblast growth factor receptor 2 (Homo sapiens) (P21802 22-821 limits assumed): as the sequence (P21802 22-821 limits assumed) above
Procedure, shortened: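 KATO III cells treated with 100 nM for 3 or 6 h, fixed in 2% formaldehyde 2 min, blocked 5% BSA 1 h, anti-FGFR2 overnight, Alexa Fluor 488 secondary 1 h, DAPI 10 min; imaged by fluorescence microscopy.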

Sequence of Fibroblast growth factor receptor (Homo sapiens) (P11362 whole entry, looked up): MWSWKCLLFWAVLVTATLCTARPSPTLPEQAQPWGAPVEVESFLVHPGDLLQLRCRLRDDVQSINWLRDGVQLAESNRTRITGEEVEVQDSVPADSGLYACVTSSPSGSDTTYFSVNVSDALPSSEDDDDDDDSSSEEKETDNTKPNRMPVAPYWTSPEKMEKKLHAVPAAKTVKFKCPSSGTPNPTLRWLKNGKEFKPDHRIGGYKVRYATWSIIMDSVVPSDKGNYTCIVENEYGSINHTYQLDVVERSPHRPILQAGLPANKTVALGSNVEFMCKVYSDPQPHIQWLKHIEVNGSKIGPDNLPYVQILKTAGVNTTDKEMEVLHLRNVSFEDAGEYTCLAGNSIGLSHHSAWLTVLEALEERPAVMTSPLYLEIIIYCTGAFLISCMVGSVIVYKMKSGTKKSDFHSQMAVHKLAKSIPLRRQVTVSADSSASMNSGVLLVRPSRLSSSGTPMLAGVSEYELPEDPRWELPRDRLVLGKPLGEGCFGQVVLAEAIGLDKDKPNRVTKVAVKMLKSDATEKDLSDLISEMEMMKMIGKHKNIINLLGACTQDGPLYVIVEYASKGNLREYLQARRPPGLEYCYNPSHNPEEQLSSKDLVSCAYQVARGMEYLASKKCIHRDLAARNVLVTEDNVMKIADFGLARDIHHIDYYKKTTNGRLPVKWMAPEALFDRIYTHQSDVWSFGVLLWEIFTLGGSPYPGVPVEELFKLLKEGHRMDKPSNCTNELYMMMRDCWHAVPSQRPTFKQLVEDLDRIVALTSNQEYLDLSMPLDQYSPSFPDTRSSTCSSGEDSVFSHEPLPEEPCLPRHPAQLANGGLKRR
Sequence of Fibroblast growth factor receptor (Homo sapiens) (P21802 whole entry, looked up): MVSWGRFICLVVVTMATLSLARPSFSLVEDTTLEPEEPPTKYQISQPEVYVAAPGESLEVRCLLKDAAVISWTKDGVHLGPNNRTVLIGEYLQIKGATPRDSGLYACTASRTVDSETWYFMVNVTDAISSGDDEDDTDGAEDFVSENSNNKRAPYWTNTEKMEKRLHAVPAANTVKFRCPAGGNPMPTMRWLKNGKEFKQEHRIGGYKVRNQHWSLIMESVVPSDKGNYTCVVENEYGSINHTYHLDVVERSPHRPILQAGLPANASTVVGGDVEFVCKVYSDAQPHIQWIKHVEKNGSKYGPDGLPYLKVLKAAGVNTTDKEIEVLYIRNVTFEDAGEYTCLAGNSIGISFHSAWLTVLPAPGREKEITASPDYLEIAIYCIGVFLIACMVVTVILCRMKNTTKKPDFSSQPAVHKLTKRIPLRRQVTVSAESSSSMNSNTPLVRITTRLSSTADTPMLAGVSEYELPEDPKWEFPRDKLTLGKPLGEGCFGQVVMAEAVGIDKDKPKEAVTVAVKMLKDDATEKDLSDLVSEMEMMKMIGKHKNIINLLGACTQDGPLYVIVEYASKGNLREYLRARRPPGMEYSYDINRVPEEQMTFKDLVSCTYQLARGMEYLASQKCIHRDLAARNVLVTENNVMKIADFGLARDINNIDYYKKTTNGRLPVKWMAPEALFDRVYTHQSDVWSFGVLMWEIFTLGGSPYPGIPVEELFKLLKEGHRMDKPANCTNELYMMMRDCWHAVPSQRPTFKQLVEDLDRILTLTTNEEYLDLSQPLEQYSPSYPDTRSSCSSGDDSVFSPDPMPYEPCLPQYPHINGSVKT
Sequence of Fibroblast growth factor receptor (Homo sapiens) (P22455 whole entry, looked up): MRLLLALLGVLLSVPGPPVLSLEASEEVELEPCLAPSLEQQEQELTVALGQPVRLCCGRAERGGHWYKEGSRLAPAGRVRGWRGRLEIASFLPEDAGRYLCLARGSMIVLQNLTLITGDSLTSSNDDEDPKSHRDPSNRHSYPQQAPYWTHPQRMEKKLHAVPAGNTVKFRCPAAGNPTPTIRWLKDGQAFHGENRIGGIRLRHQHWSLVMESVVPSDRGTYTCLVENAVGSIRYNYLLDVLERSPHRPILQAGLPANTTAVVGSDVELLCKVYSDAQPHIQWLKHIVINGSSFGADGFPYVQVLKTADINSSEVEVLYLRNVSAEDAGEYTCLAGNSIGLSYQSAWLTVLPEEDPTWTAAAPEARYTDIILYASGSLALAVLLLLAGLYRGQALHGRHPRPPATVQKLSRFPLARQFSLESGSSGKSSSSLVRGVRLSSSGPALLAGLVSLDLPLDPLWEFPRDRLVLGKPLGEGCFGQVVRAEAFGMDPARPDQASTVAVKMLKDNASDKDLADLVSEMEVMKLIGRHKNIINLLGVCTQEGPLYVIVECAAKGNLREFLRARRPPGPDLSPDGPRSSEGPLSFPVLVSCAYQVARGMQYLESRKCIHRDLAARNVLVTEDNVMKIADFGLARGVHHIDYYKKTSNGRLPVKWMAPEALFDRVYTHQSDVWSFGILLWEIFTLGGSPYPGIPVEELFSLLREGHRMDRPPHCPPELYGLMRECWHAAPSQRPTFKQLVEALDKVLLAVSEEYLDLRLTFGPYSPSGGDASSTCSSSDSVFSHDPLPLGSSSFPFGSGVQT
Sequence of Fibroblast growth factor receptor (Homo sapiens) (P22607 whole entry, looked up): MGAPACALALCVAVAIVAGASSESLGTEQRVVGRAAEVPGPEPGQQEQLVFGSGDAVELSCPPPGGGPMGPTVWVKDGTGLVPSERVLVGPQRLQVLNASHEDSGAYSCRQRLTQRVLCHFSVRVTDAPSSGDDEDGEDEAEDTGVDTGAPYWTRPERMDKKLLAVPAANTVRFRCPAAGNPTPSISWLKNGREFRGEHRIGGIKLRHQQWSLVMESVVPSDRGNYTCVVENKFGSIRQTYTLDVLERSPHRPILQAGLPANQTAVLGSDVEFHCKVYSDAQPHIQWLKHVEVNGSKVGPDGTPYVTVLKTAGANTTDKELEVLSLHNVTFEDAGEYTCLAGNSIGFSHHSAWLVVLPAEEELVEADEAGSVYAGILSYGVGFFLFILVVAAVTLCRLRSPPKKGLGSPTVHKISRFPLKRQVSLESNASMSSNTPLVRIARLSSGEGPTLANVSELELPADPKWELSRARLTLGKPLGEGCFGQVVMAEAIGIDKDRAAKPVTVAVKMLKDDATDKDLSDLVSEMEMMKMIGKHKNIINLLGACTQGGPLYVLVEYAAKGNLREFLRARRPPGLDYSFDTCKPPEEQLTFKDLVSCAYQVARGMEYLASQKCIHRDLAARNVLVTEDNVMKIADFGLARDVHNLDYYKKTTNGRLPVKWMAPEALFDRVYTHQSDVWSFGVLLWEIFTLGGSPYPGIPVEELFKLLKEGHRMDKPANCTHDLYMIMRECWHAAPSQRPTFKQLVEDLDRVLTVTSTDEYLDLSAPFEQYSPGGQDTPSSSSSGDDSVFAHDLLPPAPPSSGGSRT

- Activity [1]: Active
- Activity [2]: inactive
- Activity [4]: inactive
- Activity [5]: Active
SMILES: COc1cc(OC)c(Cl)c(NC(=O)N(C)c2cc(Nc3ccc(N4CCN(C(=O)C5CCN(c6ccc7c(c6)C(=O)N(C6CCC(=O)NC6=O)C7=O)CC5)CC4)cc3)ncn2)c1Cl (stereo not given)
- Activity [3]: Non-Toxic
